A selection: hits, their analogues and other compounds. The true share with any hit is near 1.6%.
CSN inh = blocks human CSN-mediated cullin deneddylation. Q92905. inhibition, % at 12.5 µM. hit rate 0.38% among 360,000. Purified CSN, SCF-Nedd8-OG deneddylation, fluorescence polarization. AID 651999;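 active = pattern-corrected inhibition above about 35%, with an unprinted fluorescence ratio check between 0.5 and 1.5, limit read from the data, passing the limit was not always enough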
Target sequence (Q92905 whole entry, looked up, one chain of several): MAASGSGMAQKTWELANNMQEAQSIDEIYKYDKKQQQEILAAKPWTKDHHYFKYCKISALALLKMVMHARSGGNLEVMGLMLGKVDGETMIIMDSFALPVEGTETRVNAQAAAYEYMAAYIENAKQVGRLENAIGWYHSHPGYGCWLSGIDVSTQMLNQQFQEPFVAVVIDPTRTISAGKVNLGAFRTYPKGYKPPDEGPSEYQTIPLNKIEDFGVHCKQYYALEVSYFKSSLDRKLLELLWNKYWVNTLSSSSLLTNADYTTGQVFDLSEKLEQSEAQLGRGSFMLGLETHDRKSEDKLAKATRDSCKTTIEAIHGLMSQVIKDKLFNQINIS
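Material: purified human Csn5 enzyme expressed in HEK293T cells / Medium: Tris buffer pH 7.5, NaCl, DTT, Tween-20, trehalose, ovalbumin / Compound dosing: 12.5 µM single point / Schedule: 90 min incubation of compound, enzyme and substrate at room temperature / Signal: fluorescence polarization of the substrate / Control set: no-enzyme wells high, enzyme-with-substrate wells low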
HNF4A DNA FP = change in binding of human HNF4 alpha to DNA. AID 1224865. hit rate 0.3% among 360,000. P41235. activity change, % at 10 µM. HNF4a-FITC DNA binding, fluorescence polarization, 1 h; in the data active = activity change above about 30%, passing the limit was not always enough
TPT1 inhibitor = C. albicans TPT1 enzyme inhibition. recombinant caTPT1, FP RNA substrate dephosphorylation. inhibition, % at 5 µM. hit rate 0.81% among 300,000;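 active = inhibition above the mean of all tested compounds plus 3 SD, set per screening campaign, cut at about 24% in these data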
Rpn11 block = blocks the human proteasome subunit Rpn11 | O00487 | human 26S proteasome, Ub4-pepOG fluorescence polarization; 20S core pre-blocked with epoxomicin | inhibition, % at 20 µM | hit rate 0.59% among 360,000 | AID 588493;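 active = inhibition at 20 µM, scaled to each plate's controls, above about 33%, limit read from the data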
Target sequence (O00487 whole entry, looked up): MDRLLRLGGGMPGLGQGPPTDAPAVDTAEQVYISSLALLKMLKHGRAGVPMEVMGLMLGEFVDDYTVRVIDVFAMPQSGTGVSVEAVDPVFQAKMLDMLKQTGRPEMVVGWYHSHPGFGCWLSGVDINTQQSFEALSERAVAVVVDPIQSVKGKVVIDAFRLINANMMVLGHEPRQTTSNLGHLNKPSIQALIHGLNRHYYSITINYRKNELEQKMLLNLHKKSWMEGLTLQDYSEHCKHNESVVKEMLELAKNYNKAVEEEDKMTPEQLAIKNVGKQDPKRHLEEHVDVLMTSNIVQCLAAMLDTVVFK
SENP1 FRET inh = SENP1 (human) catalytic domain inhibition | Q9P0U3 | recombinant SENP1 catalytic domain, CyPet-SUMO1-YPet FRET cleavage | inhibition, % at 10 µM | hit rate 0.21% among 360,000 | AID 624204;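 active = inhibition at least 30% at 10 µM, raw YFP signal under a set limit, fluorescence ratio 0.5 to 1.5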
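Assay system: hSENP1 catalytic domain, recombinant. Amount: SENP1 enzyme, 20 pM final. Schedule: 50 min reaction, RT, dark. Technique: FRET, CFP and YFP emission. Control set: no-enzyme wells low, DMSO-plus-enzyme wells high control.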
caTPT1 confirm = TPT1 (C. albicans) inhibition, confirmation; shares compounds with TPT1 inhibitor; recombinant caTPT1, fluorescence polarization, RNase T1 coupled; inhibition, % at 5 µM; hit rate 74% among 2,400; AID 2149;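 active = inhibition above the primary screen limit, the mean inhibition of all tested compounds plus 3 SD, cut at about 25% in these data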
RNase T1 counter = counter-screen for TPT1 inhibitors: inhibitors of Aspergillus oryzae RNase T1; AID 2153; shares compounds with TPT1 inhibitor; hit rate 83% among 2,400; inhibition, % at 5 µM; RNase T1 cleavage, fluorescence polarization, 1536-well;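 active = inhibition above the solvent-only control well mean plus 3 SD, limit set per screening run, cut at about 23% in these data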;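 also: inhibitors block cleavage so intact labeled substrate keeps polarization high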
A number is an active result; . = inactive; / = not tested or not shown; + = active, no number.

SMILES | CSN inh | HNF4A DNA FP | TPT1 inhibitor | Rpn11 block | SENP1 FRET inh | caTPT1 confirm | RNase T1 counter
Cc1cc(C)cc(Nc2ccc(C(=O)O)cc2N)c1 | . | . | 29 | . | . | . | .
COc1cc(/C=C2/C(=N)N3C(=NC2=O)SN=C3S(C)(=O)=O)ccc1OS(=O)(=O)c1ccccc1 | / | / | 27.9 | / | / | . | 23.2
Cc1cc(C=C2C(=O)c3ccccc3C2=O)c(C)n1-c1cccc(C(=O)O)c1 | . | . | 30.6 | . | . | 40.6 | 51.2
O=C(O)CC/C(=N\Nc1ccc([N+](=O)[O-])cc1S(=O)(=O)N1CCOCC1)c1cccs1 | . | . | 29 | . | . | 41 | 52
Cc1ccc(/C=C2/NC(=O)N(Cc3ccccc3F)C2=O)s1 | 41.0 | . | 68.8 | / | . | 85.5 | 86.4
c1cc(CNCCCN2CCOCC2)ccn1 | . | . | . | . | . | / | /
Cc1ccc(C(=O)NCCn2c(N)c(C#N)c3nc4ccccc4nc32)cc1 | . | . | 35.9 | . | . | 49.4 | 55.0
C=C(C)c1cccc(C(C)(C)NC(=O)NCC2CCCO2)c1 (centres undefined) | . | . | 25 | . | . | . | .
CCOC(=O)c1c(/N=C/N(C)C)sc(/C=N/Nc2ccccc2)c1-c1ccccc1Cl | . | . | 35 | . | . | 40 | 52
Nc1c(Cl)cc2c(c1Oc1ccccc1)C(=O)c1ccccc1C2=O | . | . | 25 | . | 70 | 30 | 41
O=Cc1ccc(-n2nncc2-c2ccc([N+](=O)[O-])cc2)cc1 | . | . | . | . | . | / | /
CNc1cncc(-c2ccc(OCCCN(C)C)nc2)n1 | . | . | / | . | . | / | /
Cc1cc(-c2cccs2)c2c(N)c(C(=O)c3ccc4c(c3)OCO4)sc2n1 | . | . | 36.5 | . | . | 57.5 | 67.3
O=C(C1=C(O)C(=O)N(CCN2CCOCC2)C1c1cccs1)c1cc2ccccc2o1 (centres undefined) | . | . | 55.4 | . | . | . | .
COc1ccccc1N1CCN(C(=O)c2ccc3c(c2)NC(=O)C(CSCc2ccccc2C)N3)CC1 (centres undefined) | / | / | 75 | / | / | . | 26
CCOCCCN(C(=O)c1snc(C(N)=O)c1N)C(C(=O)NC1CCCC1)c1ccc(O)cc1 (centres undefined) | . | . | . | . | . | / | /
Cc1cc(/C=C2/C(=N)N3C(c4ccccc4)=CSC3=NC2=O)c(C)n1-c1ccccc1 | . | . | 24.5 | . | . | . | 27.4
O=C1N=C(N2CCOCC2)S/C1=C/c1ccc(-c2ccc(F)cc2)o1 | . | . | . | . | . | / | /
O=C1Nc2cc(C(=O)N3CCN(c4ccccc4F)CC3)ccc2NC1CSCc1ccccc1F (centres undefined) | / | / | 134 | / | / | 91 | 99
C/C(=N/Nc1nc(-c2ccccc2F)nc2ccccc12)c1ccccc1O | . | . | 32 | . | 74 | 36 | 51
C=CCn1c(C)cc(C(=O)Cn2c(C(C)O)nc3ccccc32)c1C (centres undefined) | . | . | . | . | . | / | /
CC1NC(=O)COC1c1ccccc1 (centres undefined) | . | . | / | . | . | / | /
Cc1nc(S/C(=C/c2ccc(-c3cccc(Cl)c3)o2)C(=O)O)n[nH]1 | . | . | 25.0 | . | . | 35.4 | 47.7
COc1ccc(OC)c(/C=C2/Sc3ccccc3C2=O)c1 | . | . | 111 | / | . | 101 | 102
Cc1cc2c(c(=O)o1)C1(C(=O)N(CC(=O)O)c3ccccc31)C(C#N)=C(N)O2 (centres undefined) | . | . | 37.2 | . | . | 41.8 | 48.8
SMILES | CSN inh | HNF4A DNA FP | TPT1 inhibitor | Rpn11 block | SENP1 FRET inh | caTPT1 confirm | RNase T1 counter
OC(CN1CCCCC1)Cn1c2ccccc2c2ccccc21 (centres undefined) | . | . | . | . | . | / | /
C#CCSc1nc2[nH]ncc2c(=O)[nH]1 | . | . | 33.2 | . | . | . | .
CCOc1cc(/C=C2/C(=O)NN(c3cccc(Cl)c3)C2=O)ccc1O | . | . | 42.8 | . | . | 66.1 | 84.4
CCSc1ncc(/C=N/Nc2ccc([N+](=O)[O-])cc2)n1C | . | . | 55.7 | . | . | 57.1 | 65.9
Cc1cc(=O)oc2cc(OCC(=O)N3CCc4ccccc4C3)ccc12 | . | . | . | . | . | / | /
Cc1cc([N+](=O)[O-])ccc1-c1ccc(/C=N/NC(=O)Cc2ccccc2)o1 | . | . | 24 | . | . | 24 | 37
COCCn1c(SCC(=O)Nc2sccc2C(N)=O)nc2cc(Cl)ccc2c1=O | . | . | . | . | . | / | /
COc1ccc(CCN2Cc3c(cccc3[N+](=O)[O-])C2=O)cc1OC | . | . | 29.6 | . | . | . | .
COCCCn1c(O)c(/C=C2\N=C(C#N)C(=Nc3ccc(C)cc3)O2)sc1=S | . | . | 79 | / | 54 | 80 | 85
Cc1ccc(/C=N/n2c(C)nc3ccccc3c2=O)s1 | / | / | . | / | / | / | /
COc1ccc2nc(SCCC(=O)O)cc(C)c2c1 | . | . | . | . | . | / | /
CN(C)c1ccc(/C=C(/C#N)C(=O)NCc2ccccc2)o1 | . | . | 176.8 | / | . | 192.5 | 176.2
CSc1nnc(C)c(/C=C/Nc2ccc(F)cc2)n1 | . | . | 115.7 | . | . | 101.3 | 105.5
CCOc1ccccc1C(=O)OC(C)C(=O)Nc1ccc(S(=O)(=O)N2CCCC2)cc1 (centres undefined) | . | . | / | . | . | / | /
CCCCCN(C(=O)CCC(=O)OCC(=O)N(C)c1ccccc1)c1c(N)n(CCCC)c(=O)[nH]c1=O | . | . | . | . | . | / | /
CC1=C/C(=C\C=C(C#N)C#N)N(C)c2ccccc21 | . | 71.3 | 34.0 | / | 71.5 | 33.3 | 43.1
CN(C)c1ccc(/C=N/NC(=O)c2ccc(CN3C(=O)c4cccc5cccc3c45)cc2)cc1 | / | / | . | / | / | / | /
CCOC(=O)c1sc2cc([N+](=O)[O-])cc(SCC(C)C)c2c1N | . | . | 32 | / | . | 35 | 46
O=C(Cc1ccc(Cl)cc1)NNC(=S)NC(=O)c1cccnc1 | . | . | 35 | . | . | 45 | 58
Cc1ccc(N=Cc2sc(O)c3ccccc23)c(C)c1 | . | . | 117.0 | / | . | 79.9 | 93.9
Nc1ccccc1Nc1cc(-c2ccccc2)nn1-c1ccccc1 | . | . | . | . | . | / | /
Cc1ccc(C(=O)NNC(=O)CCCN2C(=O)/C(=C/c3ccccc3Cl)SC2=S)cc1 | . | . | 38.5 | . | . | . | .
CCOC(=O)CNC(=O)C1(NC(=O)CNC(=O)OCc2ccccc2)CCCC1 | . | . | / | . | . | / | /
CCN(CC)CCCOc1ccc(Cl)c(Cl)c1 | . | . | 134 | . | . | . | .
CC12CCC(C(=O)C1)C1(C)CCCC(=O)C21 (centres undefined) | . | . | / | . | . | / | /
O=C(N/C=C/c1ccco1)Nc1cccc(Cl)c1 | . | . | 34.3 | . | . | . | .

From PubChem BioAssay
